# Assay results pooled from the literature.
# Lines come from different studies, so protocols differ.
# Target: Cyclin-dependent kinase 15 (CDK15, Homo sapiens, UniProt Q96Q40)
Structure (SMILES),observed,method,concentration,remaining binding
CN(c1nccc(-c2cnn3ncccc23)n1)C1CC1,binding,,1 µM,100%
O=C(c1ccc(Nc2ncc(Cl)c(-c3cc4ccccc4s3)n2)cc1)N1CCC(N2CCCC2)CC1,binding,competition with immobilised ligand,1 µM,70%
N[C@H]1CCN(c2nccc(-c3cnn4ncccc34)n2)C1,binding,,1 µM,100%
CN(C)CC#Cc1ccc(OCCCc2sc(N3CCc4cccc(C(=O)Nc5nc6ccccc6s5)c4C3)nc2C(=O)O)c(F)c1,cell-free assay,competition with immobilised ligand,1 µM,100%
O=C(NCC1CCOCC1)c1n[nH]cc1NC(=O)c1c(F)cccc1F,binding,competition with immobilised ligand,1 µM,82%
CCS(=O)(=O)c1cc2cc(C[C@@](O)(CC(C)(C)c3ccc(F)cc3C(N)=O)C(F)(F)F)[nH]c2cn1,cell-free assay,competition with immobilised ligand,1 µM,59%
C=CC(=O)N1CCC(C(=O)NCC(=O)N2CCN(c3nc(-c4cnc(N)nc4C(F)F)nc(N4CCOCC4)n3)CC2)CC1,binding,competition with immobilised ligand,1 µM,100%
CCOC(=O)c1cc2cc(-c3cc(C(=O)NCc4ccc(C(=O)O)cc4)nn3C)ccc2[nH]1,cell-free assay,competition with immobilised ligand,0.1 µM,93%
Nc1ncc2c(n1)-c1c([nH]c3ccc(C#CC4CC4)cc13)CCCC2,binding,competition with immobilised ligand,1 µM,96%
Cc1nc(Cc2cccc(C(F)(F)F)c2)sc1-c1ccc(C(N)=O)nc1,cell-free assay,competition with immobilised ligand,1 µM,86%
CN(C)c1nccc(-c2cnn3ncccc23)n1,binding,,1 µM,100%
CCc1ccccc1C(=O)Nc1n[nH]c2c(C)c(F)c(C3C(C#N)=C(C)N(C)C(C)=C3C#N)cc12,cell-free assay,competition with immobilised ligand,1 µM,95%
c1cncc(-c2cccc(Nc3nccc(NC4CCCCC4)n3)c2)c1,binding,competition with immobilised ligand,10 µM,76%
CNC(=O)[C@@H]1CC[C@@H](n2c(-c3ccc4cnccc4c3)nc3ccc(C(=O)NCc4cccc(C(N)=O)c4)cc32)C1,binding,competition with immobilised ligand,1 µM,100%
COc1cccc(CNC(=O)c2nc3scc(COCc4ccc(C(=O)O)cc4)c3c(=O)[nH]2)c1,cell-free assay,competition with immobilised ligand,1 µM,97.6%
COc1cnc(Nc2cccc(S(N)(=O)=O)c2)nc1N1CCN(c2ccccc2)CC1,binding,competition with immobilised ligand,1 µM,93%
F[C@@H]1CCN(c2nccc(-c3cnn4ncccc34)n2)C1,binding,,1 µM,100%
O=C(NCCCN1CCOCC1)c1ccc(Nc2ncc(Cl)c(-c3ccc(Cl)s3)n2)cc1,binding,competition with immobilised ligand,1 µM,89%
Cc1cnn2ncc(-c3ccnc(N(C)C)n3)c2c1,binding,,1 µM,100%
O=C(c1ccc(Nc2nccc(-c3cc4ccccc4s3)n2)cc1)N1CCC(N2CCCC2)CC1,binding,competition with immobilised ligand,1 µM,100%
CN(C)c1ncc(F)c(-c2cnn3ncccc23)n1,binding,,1 µM,100%
O=C(O)c1cc(-c2ccc(C3CCNCC3)cc2)c2ccc(-c3ccc(C(F)(F)F)cc3)cc2c1,cell-free assay,competition with immobilised ligand,1 µM,96%
